Reference: ChEMBL document CHEMBL1828500, “Synthesis and biological evaluation of dihydroindeno and indeno [1,2-e] [1,2,4]triazolo [3,4-b] [1,3,4]thiadiazines as antimicrobial agents” (2011)
Converted amounts (≈) assume the structure as drawn.

What was measured:
Type in all cases: functional
Bacillus subtilis [1] = assay: Antibacterial activity against Bacillus subtilis MTCC 121 after 24 hrs by agar well diffusion method; details: MTCC 121, 24 h
Summary of the method: (§1)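 MIC by modified agar well diffusion. Two-fold serial dilutions (DMSO stock diluted in sterile distilled water), range 256 to 0.5, placed in wells in triplicate. Agar was pre-seeded with 100 standardized inoculum at 10⁶ cfu/mL. Incubated aerobically at 37 °C for 24 h. MIC taken as lowest concentration giving a clear zone, i.e. complete growth inhibition.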

Penicillium sp. = assay: Antifungal activity against Penicillium sp. assessed as inhibition of mycelial growth at 4 mg/ml after 7 days; details: 168 h, read-out: GI
Summary of the method: (§2)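 Poisoned food method. Molds grown on Sabouraud dextrose agar at 25 °C for 7 days to provide inocula. Molten SDA (45 °C) dosed with compound at 4.0 mg/mL in DMSO, then solidified. 8 mm fungal plugs from colony margins placed centrally. Incubated 25 °C for 7 days, in triplicate. % mycelial growth inhibition calculated from colony diameters versus DMSO control. Fluconazole served as positive control.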

Escherichia coli [2] = assay: Antibacterial activity against Escherichia coli MTCC 1652 after 24 hrs by agar well diffusion method; details: MTCC 1652, 24 h; summary of the method: as §1
Escherichia coli [3] = assay: Antibacterial activity against Escherichia coli MTCC 1652 at 2 mg/ml after 24 hrs by agar well diffusion method; details: MTCC 1652, 24 h, read-out: DIZ
Summary of the method: (§3)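 Cultures adjusted to 0.5 McFarland and left 15 min on agar for adsorption. 8 mm wells bored and loaded with compound at 2.0 mg/mL in DMSO. Incubated 37 °C for 24 h. Growth-inhibition zone diameter (mm) read with a zone scale and reported as the average. DMSO served as negative control and ciprofloxacin as positive control.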

Aspergillus niger = assay: Antifungal activity against Aspergillus niger assessed as inhibition of mycelial growth at 4 mg/ml after 7 days; details: 168 h, read-out: GI; summary of the method: as §2
Staphylococcus aureus [4] = assay: Antibacterial activity against Staphylococcus aureus MTCC 96 at 2 mg/ml after 24 hrs by agar well diffusion method; details: MTCC 96, 24 h, read-out: DIZ; summary of the method: as §3
Pseudomonas aeruginosa [5] = assay: Antibacterial activity against Pseudomonas aeruginosa MTCC 741 after 24 hrs by agar well diffusion method; details: MTCC 741, 24 h; summary of the method: as §1
Pseudomonas aeruginosa [6] = assay: Antibacterial activity against Pseudomonas aeruginosa MTCC 741 at 2 mg/ml after 24 hrs by agar well diffusion method; details: MTCC 741, 24 h, read-out: DIZ; summary of the method: as §3
Bacillus subtilis [7] = assay: Antibacterial activity against Bacillus subtilis MTCC 121 at 2 mg/ml after 24 hrs by agar well diffusion method; details: MTCC 121, 24 h, read-out: DIZ; summary of the method: as §3
Staphylococcus aureus [8] = assay: Antibacterial activity against Staphylococcus aureus MTCC 96 after 24 hrs by agar well diffusion method; details: MTCC 96, 24 h; summary of the method: as §1
Aspergillus flavus = assay: Antifungal activity against Aspergillus flavus assessed as inhibition of mycelial growth at 4 mg/ml after 7 days; details: 168 h, read-out: GI; summary of the method: as §2

Row | SMILES | MIC (Bacillus subtilis [1]) [µg/mL] | inhibition of growth at 4000 µg/mL (Penicillium sp.) [%] | MIC (Escherichia coli [2]) [µg/mL] | zone of inhibition at 2000 µg/mL (Escherichia coli [3]) [mm] | inhibition of growth at 4000 µg/mL (Aspergillus niger) [%] | zone of inhibition at 2000 µg/mL (Staphylococcus aureus [4]) [mm] | MIC (Pseudomonas aeruginosa [5]) [µg/mL] | zone of inhibition at 2000 µg/mL (Pseudomonas aeruginosa [6]) [mm] | zone of inhibition at 2000 µg/mL (Bacillus subtilis [7]) [mm] | MIC (Staphylococcus aureus [8]) [µg/mL] | inhibition of growth at 4000 µg/mL (Aspergillus flavus) [%]
1 | Cc1cccc2c1CC1Sc3nnc(-c4ccccc4)n3N=C21 (configuration not stated) | 32 (≈ 101 µM) | 60 | 128 (≈ 402 µM) | 17.3 | 55.5 | 22.3 | 128 (≈ 402 µM) | 15.6 | 21.6 | 32 (≈ 101 µM) | 58.8
2 | Cc1cccc2c1CC1Sc3nncn3N=C21 (configuration not stated) | 2 (≈ 8.25 µM) | 62.5 | 32 (≈ 132 µM) | 22.3 | 63.3 | 26.3 | 32 (≈ 132 µM) | 20.3 | 30.6 | 8 (≈ 33 µM) | 65.5
3 | Cc1cccc2c3nn4c(-c5ccccc5)nnc4sc-3cc12 | 32 (≈ 101 µM) | 48.8 | 128 (≈ 405 µM) | 15.6 | 55.5 | 18.6 | 128 (≈ 405 µM) | 15.3 | 22.6 | 64 (≈ 202 µM) | 51.1
4 | Cc1cccc2c3nn4cnnc4sc-3cc12 | 4 (≈ 16.6 µM) | 66.6 | 64 (≈ 266 µM) | 20.6 | 71.1 | 25.3 | 128 (≈ 533 µM) | 18.3 | 28.6 | 16 (≈ 66.6 µM) | 68.8
5 | c1ccc(-c2nnc3n2N=C2c4ccccc4CC2S3)cc1 (configuration not stated) | 128 (≈ 421 µM) | 50 | 64 (≈ 210 µM) | 18.3 | 51.1 | 20.6 | 256 (≈ 841 µM) | 14.6 | 16.3 | 64 (≈ 210 µM) | 48.8
6 | CCCc1nnc2sc3cc4ccccc4c-3nn12 | 16 (≈ 59.6 µM) | 47.7 | 64 (≈ 238 µM) | 18.6 | 51.1 | 25.6 | 128 (≈ 477 µM) | 16.3 | 24.3 | 16 (≈ 59.6 µM) | 48.8
7 | Cc1cccc2c1CC1Sc3nnc(C)n3N=C21 (configuration not stated) | 2 (≈ 7.8 µM) | 67.7 | 64 (≈ 250 µM) | 20.6 | 67.7 | 27.6 | 64 (≈ 250 µM) | 18.6 | 31.3 | 8 (≈ 31.2 µM) | 68.8
